Assay results reported in ChEMBL document CHEMBL1649116, “Chloroquine is grossly overdosed and overused but well tolerated in Guinea-bissau” (Antimicrob Agents Chemother, 2009).

Tests used:
[1] = Drug level in malaria patient whole blood assessed as desethychloroquine level on day 1; assay type: ADME, tissue-based; settings: human, read-out: Drug uptake
Procedure, shortened: (§1)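 Observational study of 102 children in Guinea-Bissau given chloroquine unsupervised under routine prescribing, usually split into two to three daily doses of 6.6 mg kg−1. Whole blood was drawn 1, 4 and 14 days after the last reported dose for chloroquine and desethylchloroquine analysis. Values are medians with interquartile range, in nM.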

[2] = Drug level in malaria patient whole blood assessed as desethychloroquine level on day 4; assay type: ADME, tissue-based; settings: human, read-out: Drug uptake; procedure, shortened: as §1
[3] = Drug level in malaria patient whole blood assessed as desethychloroquine level on day 14; assay type: ADME, tissue-based; settings: human, read-out: Drug uptake; procedure, shortened: as §1
Homo sapiens [4] = organism: Homo sapiens; assay: Toxicity in malaria patient assessed as vomiting on day 1 after treatment at quartile 1 of compound concentration; assay type: organism-based; settings: in vivo
Procedure, shortened: (§2)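 Mothers or guardians were questioned at each follow-up visit about the child's symptoms and drug intake. Children were grouped into quartiles by whole-blood chloroquine concentration 1 day after the end of treatment. Symptom frequency is given as n/N (%), and vomiting duration in days. Trend across quartiles was tested with the nonparametric test for trend.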

Homo sapiens [5] = organism: Homo sapiens; assay: Toxicity in malaria patient assessed as vomiting on day 1 after treatment at quartile 2 of compound concentration; assay type: organism-based; settings: in vivo; procedure, shortened: as §2
Homo sapiens [6] = organism: Homo sapiens; assay: Toxicity in malaria patient assessed as vomiting on day 1 after treatment at quartile 3 of compound concentration; assay type: organism-based; settings: in vivo; procedure, shortened: as §2
Homo sapiens [7] = organism: Homo sapiens; assay: Toxicity in malaria patient assessed as vomiting on day 1 after treatment at quartile 4 of compound concentration; assay type: organism-based; settings: in vivo; procedure, shortened: as §2
Homo sapiens [8] = organism: Homo sapiens; assay: Toxicity in malaria patient assessed as diarrhea on day 1 after treatment at quartile 1 of compound concentration; assay type: organism-based; settings: in vivo; procedure, shortened: as §2
Homo sapiens [9] = organism: Homo sapiens; assay: Toxicity in malaria patient assessed as diarrhea on day 1 after treatment at quartile 2 of compound concentration; assay type: organism-based; settings: in vivo; procedure, shortened: as §2
Homo sapiens [10] = organism: Homo sapiens; assay: Toxicity in malaria patient assessed as diarrhea on day 1 after treatment at quartile 3 of compound concentration; assay type: organism-based; settings: in vivo; procedure, shortened: as §2
Homo sapiens [11] = organism: Homo sapiens; assay: Toxicity in malaria patient assessed as diarrhea on day 1 after treatment at quartile 4 of compound concentration; assay type: organism-based; settings: in vivo; procedure, shortened: as §2
Homo sapiens [12] = organism: Homo sapiens; assay: Toxicity in malaria patient assessed as duration of vomiting at quartile 1 of compound concentration; assay type: organism-based; settings: in vivo; procedure, shortened: as §2
Homo sapiens [13] = organism: Homo sapiens; assay: Toxicity in malaria patient assessed as duration of vomiting at quartile 2 of compound concentration; assay type: organism-based; settings: in vivo; procedure, shortened: as §2
Homo sapiens [14] = organism: Homo sapiens; assay: Toxicity in malaria patient assessed as duration of vomiting at quartile 3 of compound concentration; assay type: organism-based; settings: in vivo; procedure, shortened: as §2
Homo sapiens [15] = organism: Homo sapiens; assay: Toxicity in malaria patient assessed as duration of vomiting at quartile 4 of compound concentration; assay type: organism-based; settings: in vivo; procedure, shortened: as §2
[16] = Plasma protein binding in healthy human; assay type: ADME, cell-free; settings: read-out: PPB
[17] = Drug level in malaria patient whole blood on day 4; assay type: ADME, tissue-based; settings: human, read-out: Drug uptake; procedure, shortened: as §1
[18] = Drug level in malaria patient whole blood on day 1; assay type: ADME, tissue-based; settings: human, read-out: Drug uptake; procedure, shortened: as §1
[19] = Drug level in malaria patient whole blood on day 14; assay type: ADME, tissue-based; settings: human, read-out: Drug uptake; procedure, shortened: as §1
[20] = Volume of distribution in malaria patient; assay type: ADME, organism-based; settings: human, in vivo

Row | SMILES | concentration [1] [nM] | concentration [2] [nM] | concentration [3] [nM] | Activity (Homo sapiens [4]) [%] | Activity (Homo sapiens [5]) [%] | Activity (Homo sapiens [6]) [%] | Activity (Homo sapiens [7]) [%] | Activity (Homo sapiens [8]) [%] | Activity (Homo sapiens [9]) [%] | Activity (Homo sapiens [10]) [%] | Activity (Homo sapiens [11]) [%] | Time (Homo sapiens [12]) [days] | Time (Homo sapiens [13]) [days] | Time (Homo sapiens [14]) [days] | Time (Homo sapiens [15]) [days] | fraction unbound [16] | concentration [17] [nM] | concentration [18] [nM] | concentration [19] [nM] | Vd [20] [L/kg]
1 | CCNCCCC(C)Nc1ccnc2cc(Cl)ccc12 (stereo not given) [DESETHYLCHLOROQUINE] | 638 | 446 | 181 |  |  |  |  |  |  |  |  |  |  |  |  |  |  |  |  | 
2 | CCN(CC)CCCC(C)Nc1ccnc2cc(Cl)ccc12 (stereo not given) [CHLOROQUINE] |  |  |  | 25 | 24 | 14 | 8 | 42 | 64 | 33 | 21 | 1.4 | 1.1 | 0.5 | 0.5 | 0.5 | 626 | 894 | 204 | > 100
